In ChEMBL document CHEMBL1153534, “Design and synthesis of androgen receptor antagonists with bulky side chains for overcoming antiandrogen resistance” (J Med Chem, 2009):
Activity calls are given as the source filed them. The calls are words filed in the database; no cut-off is given here.

Assays:
LNCaP [1] = test: Cytotoxicity against human LNCAP cells after 72 hrs by MTT assay; type: functional, cell-based
[2] = Cytotoxicity against human C4-2B cells after 72 hrs by MTT assay; type: functional, cell-based; details: LNCaP C4-2B
PC-3 [3] = test: Cytotoxicity against human PC3 cells after 72 hrs by MTT assay; type: functional, cell-based; details: Homo sapiens, PC-3, 72 h; read-out: IC50
[4] = Cytotoxicity against human MDA PCa 2b cells after 72 hrs by MTT assay; type: functional, cell-based
[5] = tested on: Androgen receptor (Homo sapiens), P10275 [T878A]; test: Activity in human PC3 cells expressing androgen receptor T877A mutant assessed as ARE-dependent transactivation at 0.1 uM after 24 hrs by luciferase reporter gene assay in absence of DHT; type: cell-based; details: PC-3
Sequence of Androgen receptor (Homo sapiens), P10275 [T878A] (P10275 whole entry T878A): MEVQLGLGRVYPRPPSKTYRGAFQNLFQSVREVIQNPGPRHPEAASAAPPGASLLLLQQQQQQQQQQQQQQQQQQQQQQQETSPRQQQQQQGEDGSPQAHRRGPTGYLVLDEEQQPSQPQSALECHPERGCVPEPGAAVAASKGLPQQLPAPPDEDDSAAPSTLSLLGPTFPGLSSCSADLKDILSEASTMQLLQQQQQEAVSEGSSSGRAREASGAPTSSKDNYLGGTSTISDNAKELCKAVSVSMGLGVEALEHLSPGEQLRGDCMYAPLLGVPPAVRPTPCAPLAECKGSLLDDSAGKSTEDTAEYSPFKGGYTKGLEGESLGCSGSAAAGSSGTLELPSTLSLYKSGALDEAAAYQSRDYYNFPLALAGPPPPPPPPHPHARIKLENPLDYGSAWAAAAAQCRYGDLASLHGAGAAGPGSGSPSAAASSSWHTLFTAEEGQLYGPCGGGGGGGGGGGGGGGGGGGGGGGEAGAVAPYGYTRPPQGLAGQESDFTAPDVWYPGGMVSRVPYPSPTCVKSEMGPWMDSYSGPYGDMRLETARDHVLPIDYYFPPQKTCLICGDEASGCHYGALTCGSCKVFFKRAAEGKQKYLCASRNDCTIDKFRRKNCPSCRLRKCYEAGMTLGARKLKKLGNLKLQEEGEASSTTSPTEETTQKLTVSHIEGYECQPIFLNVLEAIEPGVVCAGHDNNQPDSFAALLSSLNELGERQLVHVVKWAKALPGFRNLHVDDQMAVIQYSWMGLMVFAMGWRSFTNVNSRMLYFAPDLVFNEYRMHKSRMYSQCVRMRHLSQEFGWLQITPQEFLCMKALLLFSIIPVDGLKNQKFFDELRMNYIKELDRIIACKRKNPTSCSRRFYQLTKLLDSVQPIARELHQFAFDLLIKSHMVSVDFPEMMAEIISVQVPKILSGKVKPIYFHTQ
How it was run: (§1)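 PC-3 cells, which lack endogenous AR, transiently transfected with plasmids expressing human AR (WT, T877A, W741C or H874Y) plus an ARE-driven MMTV-luc reporter. Cells were treated with or without 0.1 nM DHT. Firefly luciferase was standardized to a Renilla control and normalized to the 0.1 nM DHT signal. Mean ± sd.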

[6] = target: T1, Androgen receptor (Homo sapiens) (UniProt P10275); test: Activity in human PC3 cells expressing wild-type androgen receptor assessed as ARE-dependent transactivation at 1 uM after 24 hrs by luciferase reporter gene assay in absence of DHT; type: cell-based; details: PC-3; how it was run: as §1
T1 sequence (whole entry): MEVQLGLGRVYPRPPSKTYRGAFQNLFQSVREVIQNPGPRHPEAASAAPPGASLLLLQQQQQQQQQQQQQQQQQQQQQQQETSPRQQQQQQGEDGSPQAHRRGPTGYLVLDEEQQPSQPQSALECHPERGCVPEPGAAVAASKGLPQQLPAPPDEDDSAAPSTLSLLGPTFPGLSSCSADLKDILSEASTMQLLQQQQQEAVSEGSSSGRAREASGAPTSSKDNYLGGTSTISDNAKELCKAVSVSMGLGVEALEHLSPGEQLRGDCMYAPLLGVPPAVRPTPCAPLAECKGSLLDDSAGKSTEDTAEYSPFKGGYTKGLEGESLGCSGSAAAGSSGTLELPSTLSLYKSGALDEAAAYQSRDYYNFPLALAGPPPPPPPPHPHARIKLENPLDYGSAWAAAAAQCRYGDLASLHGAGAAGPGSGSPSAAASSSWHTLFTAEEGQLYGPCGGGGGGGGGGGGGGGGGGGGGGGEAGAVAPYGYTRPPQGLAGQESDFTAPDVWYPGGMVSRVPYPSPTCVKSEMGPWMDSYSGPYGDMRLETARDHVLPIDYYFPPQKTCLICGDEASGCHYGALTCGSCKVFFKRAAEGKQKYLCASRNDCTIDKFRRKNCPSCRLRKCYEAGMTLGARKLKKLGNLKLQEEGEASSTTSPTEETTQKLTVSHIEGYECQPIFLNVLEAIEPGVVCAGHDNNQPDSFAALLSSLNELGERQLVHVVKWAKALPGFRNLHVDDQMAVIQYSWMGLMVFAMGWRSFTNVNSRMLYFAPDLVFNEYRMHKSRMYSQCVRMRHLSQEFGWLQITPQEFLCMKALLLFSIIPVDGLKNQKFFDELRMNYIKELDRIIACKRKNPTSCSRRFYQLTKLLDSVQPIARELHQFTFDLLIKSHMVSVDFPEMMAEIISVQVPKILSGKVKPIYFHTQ

PC-3 [7] = test: Activity in human PC3 cells expressing androgen receptor H874Y mutant assessed as ARE-dependent transactivation at 1 uM after 24 hrs by luciferase reporter gene assay in absence of DHT; type: cell-based; how it was run: as §1
[8] = target: T1, Androgen receptor (Homo sapiens); test: Antiandrogenic activity in human PC3 cells expressing wild-type androgen receptor assessed as inhibition of DHT-induced ARE-dependent transactivation at 1 uM after 24 hrs by luciferase reporter gene assay; type: cell-based; details: PC-3; how it was run: as §1
PC-3 [9] = test: Antiandrogenic activity in human PC3 cells expressing androgen receptor T877A mutant assessed as inhibition of DHT-induced ARE-dependent transactivation at 1 uM after 24 hrs by luciferase reporter gene assay; type: cell-based; how it was run: as §1
PC-3 [10] = test: Antiandrogenic activity in human PC3 cells expressing androgen receptor H874Y mutant assessed as inhibition of DHT-induced ARE-dependent transactivation at 1 uM after 24 hrs by luciferase reporter gene assay; type: cell-based; how it was run: as §1
LNCaP [11] = test: Suppression of DHT-stimulated growth of human LNCAP cells after 72 hrs; type: functional, cell-based
LNCaP [12] = test: Suppression of DHT-stimulated growth of human LNCAP cells after 72 hrs with increasing concentration of DHT; type: functional, cell-based
PC-3 [13] = test: Suppression of DHT-stimulated growth of human PC3 cells after 72 hrs with increasing concentration of DHT; type: functional, cell-based
[14] = target: T2, Progesterone receptor (Homo sapiens) (UniProt P06401); test: Antagonist activity at human PR B-form expressed in human PC3 cells assessed as inhibition of R5020-induced transactivation at 1 uM after 24 hrs by luciferase reporter gene assay; type: functional, cell-based; details: PC-3
T2 sequence (whole entry): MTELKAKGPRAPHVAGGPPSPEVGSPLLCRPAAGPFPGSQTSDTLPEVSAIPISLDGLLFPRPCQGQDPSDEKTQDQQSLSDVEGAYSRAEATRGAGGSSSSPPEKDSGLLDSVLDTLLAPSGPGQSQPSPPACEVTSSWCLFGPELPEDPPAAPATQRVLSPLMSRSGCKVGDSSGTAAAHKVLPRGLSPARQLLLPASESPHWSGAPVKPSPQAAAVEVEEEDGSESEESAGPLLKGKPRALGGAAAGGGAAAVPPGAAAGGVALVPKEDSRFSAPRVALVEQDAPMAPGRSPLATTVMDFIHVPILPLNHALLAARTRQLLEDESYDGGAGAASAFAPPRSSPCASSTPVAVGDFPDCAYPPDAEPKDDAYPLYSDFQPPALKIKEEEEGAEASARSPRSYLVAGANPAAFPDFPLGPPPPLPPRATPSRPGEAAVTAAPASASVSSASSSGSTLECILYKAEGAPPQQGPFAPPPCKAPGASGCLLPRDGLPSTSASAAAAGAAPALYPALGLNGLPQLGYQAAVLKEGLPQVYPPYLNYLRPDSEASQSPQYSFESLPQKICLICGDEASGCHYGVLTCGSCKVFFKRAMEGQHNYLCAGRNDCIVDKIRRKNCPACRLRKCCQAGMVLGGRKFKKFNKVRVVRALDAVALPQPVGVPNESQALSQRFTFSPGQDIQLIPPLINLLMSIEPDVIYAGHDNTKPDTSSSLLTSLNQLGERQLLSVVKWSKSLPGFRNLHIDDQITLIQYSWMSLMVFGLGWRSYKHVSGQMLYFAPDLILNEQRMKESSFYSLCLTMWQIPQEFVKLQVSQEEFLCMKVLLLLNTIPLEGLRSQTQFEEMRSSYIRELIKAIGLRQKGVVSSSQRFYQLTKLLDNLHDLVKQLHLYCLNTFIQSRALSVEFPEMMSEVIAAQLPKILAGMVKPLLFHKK
How it was run: (§2)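 PC-3 cells carrying a luciferase reporter for transactivation by the human PR B form. Antagonist mode used 10 nM R5020 as the agonist. Agonist mode ran in the absence of R5020. Luciferase read-out.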

[15] = target: T2, Progesterone receptor (Homo sapiens); test: Agonist activity at human PR B-form expressed in human PC3 cells assessed as receptor transactivation at 1 uM after 24 hrs by luciferase reporter gene assay; type: functional, cell-based; details: PC-3; how it was run: as §2

Activity [5]: inactive
Activity [6]: inactive
Activity [8]: Active
Activity [14]: inactive
Activity [15]: inactive
Structure (SMILES): COc1cc(/C=C(\C(=O)/C=C/C2=C(C)CCCC2(C)C)C(=O)/C=C/c2ccc(O)c(OC)c2)ccc1O
IC50 (LNCaP [1]): 1300 nM
IC50 [2]: 1600 nM
IC50 (PC-3 [3]): 4200 nM
IC50 [4]: 2500 nM
Activity (PC-3 [7]): inactive
Activity (PC-3 [9]): Active
Activity (PC-3 [10]): Active
Activity (LNCaP [11]): Dose-dependent effect
Activity (LNCaP [12]): inactive
Activity (PC-3 [13]): Active
